The values below come from ChEMBL document CHEMBL1629465, “Efficient synthesis of novel 1,2,4-triazole fused acyclic and 21-28 membered macrocyclic and/or lariat macrocyclic oxaazathia crown compounds with potential antimicrobial activity” (2010).

In the first assay the test system is Aspergillus fumigatus. Put plainly: Antimicrobial activity against Aspergillus fumigatus RCMB 002008 at 1 mg/ml by agar diffusion technique. The note with it: read-out: DIZ. It is filed as functional. In a few lines: (§1)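 Agar well diffusion. Test compounds and reference standard drugs were diluted to 5.0, 2.5 and 1.0 mg/mL and applied to 0.6 cm wells. Inhibition zone beyond the control was scored as 0 (no inhibition), + (0.1–0.5 cm), ++ (0.6–1.0 cm) or +++ (1.0–1.5 cm).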
`CN(C/C=C/C#CC(C)(C)C)Cc1cccc2ccccc12` [TERBINAFINE]: the zone of inhibition at 1000 µg/mL came to 6 mm.

The subject of another assay is Aspergillus fumigatus. Put plainly: Antimicrobial activity against Aspergillus fumigatus RCMB 002008 at 2.5 mg/ml by agar diffusion technique. It is filed as functional. To be noted: read-out: DIZ. In a few lines: as §1
For orientation: In agar diffusion tests the substance spreads into inoculated agar from a disc or well.
`CN(C/C=C/C#CC(C)(C)C)Cc1cccc2ccccc12` [TERBINAFINE]: the zone of inhibition at 2500 µg/mL came to 10 mm.

The subject of another assay is Aspergillus fumigatus. Put plainly: Antimicrobial activity against Aspergillus fumigatus RCMB 002008 at 5 mg/ml by agar diffusion technique. It is filed as functional. The note with it: read-out: DIZ. In a few lines: as §1
With `CN(C/C=C/C#CC(C)(C)C)Cc1cccc2ccccc12` [TERBINAFINE], the zone of inhibition at 5000 µg/mL worked out at 10 mm.

In a further assay the test system is Penicillium italicum. Put plainly: Antimicrobial activity against Penicillium italicum RCMB 001018 at 1 mg/ml by agar diffusion technique. It is filed as functional. To be noted: read-out: DIZ. In a few lines: as §1
Take `CN(C/C=C/C#CC(C)(C)C)Cc1cccc2ccccc12` [TERBINAFINE]: the zone of inhibition at 1000 µg/mL was 6 mm.

The subject of a further assay is Penicillium italicum. Put plainly: Antimicrobial activity against Penicillium italicum RCMB 001018 at 2.5 mg/ml by agar diffusion technique. It is filed as functional. The note with it: read-out: DIZ. In a few lines: as §1
For the compound `CN(C/C=C/C#CC(C)(C)C)Cc1cccc2ccccc12` [TERBINAFINE], the zone of inhibition at 2500 µg/mL is 10 mm.

The test system of a further assay is Penicillium italicum. Put plainly: Antimicrobial activity against Penicillium italicum RCMB 001018 at 5 mg/ml by agar diffusion technique. It is filed as functional. The note with it: read-out: DIZ. In a few lines:
as §1
`CN(C/C=C/C#CC(C)(C)C)Cc1cccc2ccccc12` [TERBINAFINE]: the zone of inhibition at 5000 µg/mL amounted to 10 mm.

The test system of the next assay is Syncephalastrum racemosum. Put plainly: Antimicrobial activity against Syncephalastrum racemosum RCMB 016001 at 1 mg/ml by agar diffusion technique. Format: functional. The note with it: read-out: DIZ. In a few lines:
as §1
As to `CN(C/C=C/C#CC(C)(C)C)Cc1cccc2ccccc12` [TERBINAFINE], the zone of inhibition at 1000 µg/mL amounted to 10 mm.

Another assay relates to Syncephalastrum racemosum. Put plainly: Antimicrobial activity against Syncephalastrum racemosum RCMB 016001 at 2.5 mg/ml by agar diffusion technique. To be noted: read-out: DIZ. Format: functional. In a few lines:
as §1
For the compound `CN(C/C=C/C#CC(C)(C)C)Cc1cccc2ccccc12` [TERBINAFINE], the zone of inhibition at 2500 µg/mL is 10 mm.

The next assay relates to Syncephalastrum racemosum. Put plainly: Antimicrobial activity against Syncephalastrum racemosum RCMB 016001 at 5 mg/ml by agar diffusion technique. Format: functional. To be noted: read-out: DIZ. In a few lines:
as §1
`CN(C/C=C/C#CC(C)(C)C)Cc1cccc2ccccc12` [TERBINAFINE]: the zone of inhibition at 5000 µg/mL was 10 mm.

In a further assay the test system is Candida albicans. Put plainly: Antimicrobial activity against Candida albicans RCMB 005003 at 1 mg/ml by agar diffusion technique. Format: functional. The note with it: read-out: DIZ. In a few lines:
as §1
In the case of `CN(C/C=C/C#CC(C)(C)C)Cc1cccc2ccccc12` [TERBINAFINE], the zone of inhibition at 1000 µg/mL is 6 mm.

For another assay, the system named is Candida albicans. Put plainly: Antimicrobial activity against Candida albicans RCMB 005003 at 2.5 mg/ml by agar diffusion technique. To be noted: read-out: DIZ. Format: functional. In a few lines:
as §1
With `CN(C/C=C/C#CC(C)(C)C)Cc1cccc2ccccc12` [TERBINAFINE], the zone of inhibition at 2500 µg/mL amounted to 6 mm.

A further assay has as its system Candida albicans. Put plainly: Antimicrobial activity against Candida albicans RCMB 005003 at 5 mg/ml by agar diffusion technique. It is filed as functional. The note with it: read-out: DIZ. In a few lines:
as §1
For `CN(C/C=C/C#CC(C)(C)C)Cc1cccc2ccccc12` [TERBINAFINE], the zone of inhibition at 5000 µg/mL is 6 mm.

For the next assay, the system named is Staphylococcus aureus. Put plainly: Antimicrobial activity against Staphylococcus aureus RCMB 106001 at 1 mg/ml by agar diffusion technique. Format: functional. The note with it: read-out: DIZ. In a few lines: as §1
For `CN(C/C=C/C#CC(C)(C)C)Cc1cccc2ccccc12` [TERBINAFINE], the zone of inhibition at 1000 µg/mL worked out at 6 mm.

The subject of another assay is Staphylococcus aureus. Put plainly: Antimicrobial activity against Staphylococcus aureus RCMB 106001 at 2.5 mg/ml by agar diffusion technique. It is filed as functional. To be noted: read-out: DIZ. In a few lines:
as §1
Take `CN(C/C=C/C#CC(C)(C)C)Cc1cccc2ccccc12` [TERBINAFINE]: the zone of inhibition at 2500 µg/mL worked out at 6 mm.

The next assay concerns Staphylococcus aureus. Put plainly: Antimicrobial activity against Staphylococcus aureus RCMB 106001 at 5 mg/ml by agar diffusion technique. Format: functional. The note with it: read-out: DIZ. In a few lines:
as §1
Turning to `CN(C/C=C/C#CC(C)(C)C)Cc1cccc2ccccc12` [TERBINAFINE], the zone of inhibition at 5000 µg/mL turned out to be 6 mm.

The next assay relates to Pseudomonas aeruginosa. Put plainly: Antimicrobial activity against Pseudomonas aeruginosa RCMB 102002 at 1 mg/ml by agar diffusion technique. It is filed as functional. To be noted: read-out: DIZ. In a few lines:
as §1
Take `CN(C/C=C/C#CC(C)(C)C)Cc1cccc2ccccc12` [TERBINAFINE]: the zone of inhibition at 1000 µg/mL was determined as 6 mm.

A further assay deals with Pseudomonas aeruginosa. Put plainly: Antimicrobial activity against Pseudomonas aeruginosa RCMB 102002 at 2.5 mg/ml by agar diffusion technique. Format: functional. The note with it: read-out: DIZ. In a few lines: as §1
As to `CN(C/C=C/C#CC(C)(C)C)Cc1cccc2ccccc12` [TERBINAFINE], the zone of inhibition at 2500 µg/mL was determined as 10 mm.

Another assay relates to Pseudomonas aeruginosa. Put plainly: Antimicrobial activity against Pseudomonas aeruginosa RCMB 102002 at 5 mg/ml by agar diffusion technique. The note with it: read-out: DIZ. Format: functional. In a few lines: as §1
As for `CN(C/C=C/C#CC(C)(C)C)Cc1cccc2ccccc12` [TERBINAFINE], the zone of inhibition at 5000 µg/mL worked out at 10 mm.

The subject of a further assay is Bacillus subtilis. Put plainly: Antimicrobial activity against Bacillus subtilis RCMB 101001 at 1 mg/ml by agar diffusion technique. Format: functional. The note with it: read-out: DIZ. In a few lines: as §1
For the compound `CN(C/C=C/C#CC(C)(C)C)Cc1cccc2ccccc12` [TERBINAFINE], the zone of inhibition at 1000 µg/mL is 6 mm.

For a further assay, the system named is Bacillus subtilis. Put plainly: Antimicrobial activity against Bacillus subtilis RCMB 101001 at 2.5 mg/ml by agar diffusion technique. Format: functional. The note with it: read-out: DIZ. In a few lines:
as §1
For `CN(C/C=C/C#CC(C)(C)C)Cc1cccc2ccccc12` [TERBINAFINE], the zone of inhibition at 2500 µg/mL is 10 mm.

The next assay concerns Bacillus subtilis. Put plainly: Antimicrobial activity against Bacillus subtilis RCMB 101001 at 5 mg/ml by agar diffusion technique. Format: functional. The note with it: read-out: DIZ. In a few lines: as §1
Consider `CN(C/C=C/C#CC(C)(C)C)Cc1cccc2ccccc12` [TERBINAFINE], for which the zone of inhibition at 5000 µg/mL came to 10 mm.

Another assay deals with Escherichia coli. Put plainly: Antimicrobial activity against Escherichia coli RCMB 103001 at 1 mg/ml by agar diffusion technique. It is filed as functional. To be noted: read-out: DIZ. In a few lines: as §1
Consider `CN(C/C=C/C#CC(C)(C)C)Cc1cccc2ccccc12` [TERBINAFINE], for which the zone of inhibition at 1000 µg/mL was 6 mm.

A further assay has as its system Escherichia coli. Put plainly: Antimicrobial activity against Escherichia coli RCMB 103001 at 2.5 mg/ml by agar diffusion technique. It is filed as functional. The note with it: read-out: DIZ. In a few lines:
as §1
Turning to `CN(C/C=C/C#CC(C)(C)C)Cc1cccc2ccccc12` [TERBINAFINE], the zone of inhibition at 2500 µg/mL was determined as 6 mm.

A further assay concerns Escherichia coli. Put plainly: Antimicrobial activity against Escherichia coli RCMB 103001 at 5 mg/ml by agar diffusion technique. It is filed as functional. To be noted: read-out: DIZ. In a few lines:
as §1
For the compound `CN(C/C=C/C#CC(C)(C)C)Cc1cccc2ccccc12` [TERBINAFINE], the zone of inhibition at 5000 µg/mL turned out to be 6 mm.
